A selection: hits, their analogues and other compounds. The true share with any hit is near 5.6%.
NR3A LBD binder: NR3A (human) ligand-binding domain modulation; NR3A LBD differential scanning fluorimetry, Tm shift; 0% = protein alone, 100% = glycine-bound protein; Tm shift relative to glycine control, % at 25 µM; 340,000 tested, 2.5% active; AID 1259313;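 active means melting temperature shift of at least 10% of the positive control shift, at one fixed dose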
UPR XBP1 act: activators of adaptive arm of unfolded protein response (XBP1); CHO-XBP1 luciferase reporter, IRE1-XBP1 UPR activation, luminescence; percent of tunicamycin response, DMSO as zero; AID 463104; 330,000 tested, 0.33% active; activation, % at 20 µM;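 active means versus positive control, 20 µM dose yields 30% or more activation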
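Material: IRE1-XBP1 luciferase reporter CHO line / Quantity: one thousand reporter cells per well / Buffer or medium: F12 with 10% serum / Compound: 20 µM single concentration, DMSO 1% / Times: 6 h treatment, 37 °C / Detection: Steady-Glo luciferase glow luminescence, 10 min after reagent addition / Benchmarks: tunicamycin high, DMSO low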
aDG glyco act: alpha-DG glycosylation activation. 360,000 tested, 0.22% active. Pro5-aDG cells, alpha-DG glycosylation AlphaScreen (IIH6); 0% Pro5, 100% B10-LARGE cell signal. AID 624168. activation, % at 10 µM;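 active means activation of at least 8% versus controls, or a plate z-score of at least 8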;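 further: Pro5 are CHO cells carrying HIG-tagged alpha-DG that lacks glycosylation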
CHOP inhibitor: inhibitors of CHOP induction in ER stress response. CHO-K1 CHOP-promoter luciferase, tunicamycin-induced, 15-18 h. inhibition, % at 10 µM. 220,000 tested, 3.8% active. AID 2732;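 active means compounds that reduced the stress-induced luciferase reporter signal by more than about 70% of percent inhibition, limit read from the data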
CHOP UPR activ: activators of apoptotic arm of unfolded protein response (CHOP). CHO-CHOP luciferase reporter, UPR activation, luminescence; percent of tunicamycin response over DMSO baseline. AID 449763. activation, % at 10 µM. 330,000 tested, 0.34% active;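 active means at 10 µM dose, activation of 40% or more, normalized to positive control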
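assay system = CHO CHOP reporter cells | amount = 500 CHO-CHOP cells per well | buffer or medium = F12 with 10% FBS | incubation = 16-18 h cell attachment, then 6 h compound exposure, 37 °C | detection = luminescence read with Steady-Glo | read-out = percent activation relative to tunicamycin control | controls = tunicamycin high control, DMSO low control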
MPTP inh: blocks calcium-induced mitochondrial swelling | 360,000 tested, 1.4% active | inhibition, % at 10 µM | AID 602449 | isolated mouse mitochondria, Ca2+ swelling absorbance, 30 min;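 active means inhibition of 50% or more, scaled per plate between neutral and stimulator controls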
MPTP counter: Rhodamine 123 counter-screen of mitochondrial pore hits. AID 624504. isolated mitochondria, membrane potential, Rhodamine 123 fluorescence. 5,000 tested, 78% active. inhibition, % at 10 µM. shares compounds with MPTP inh; in the data active means inhibition above about 22%
MPTP swell DR: dose response confirmation of mitochondrial permeability transition pore inhibitors; shares compounds with MPTP inh; isolated mitochondria swelling, absorbance; IC50, µM; 780 tested, 58% active; in the data active means IC50 below about 20 µM
MPTP cs DR: active in counter-screen for permeability transition pore inhibitors; shares compounds with MPTP inh; isolated mitochondria counterscreen, fluorescence read-out; IC50, µM; 780 tested, 49% active; AID 651564; in the data active means IC50 below about 80 µM
A number is an active result; . = inactive; / = not tested or not shown.

SMILES | NR3A LBD binder | UPR XBP1 act | aDG glyco act | CHOP inhibitor | CHOP UPR activ | MPTP inh | MPTP counter | others
CC(=O)c1ccc(NC(=S)NC(C)CCc2ccccc2)cc1 (stereo unspecified) | . | . | . | . | . | 89 | 93
CCCCCCCCCc1nc2sc3c(c2c(=O)n1NC(=O)c1ccc([N+](=O)[O-])cc1)CC(C)(C)OC3 | 24 | . | . | . | . | 98 | 64
Cc1cccc(-n2c(=S)[nH]c3sc4c(c3c2=O)CCc2ccccc2-4)c1 | . | . | . | . | . | . | /
On1onc2c3cc(-c4ccccc4)nc3ccc21 | 37 | . | . | / | . | 101 | 65
Cc1ccc(NC(=O)c2cc(S(=O)(=O)NCCC3=CCCCC3)ccc2F)cc1F | 16.6 | . | . | . | . | 82.7 | 78.3
CN(c1ccccc1)S(=O)(=O)c1cccc(C(=O)NNC(=O)c2ccccc2)c1 | . | . | . | . | . | 56 | 38
COc1ccc(N(CC(=O)NCc2ccccc2OC)S(=O)(=O)c2ccccc2)cc1 | . | . | . | / | . | . | /
COc1ccc(/C(C)=N/NC(=O)c2cccc(S(=O)(=O)N3CCCC3)c2)c(O)c1 | / | . | . | / | . | . | /
Cn1c(NCc2c(O)ccc3ccccc23)nc2ccccc21 | 14 | . | . | . | . | 51 | 45
Clc1c(Cl)c(Cl)c2n[nH]nc2c1Cl | . | . | . | . | . | 72 | 77
Oc1ccc(Cl)cc1Sc1cc(Cl)ccc1O | 25 | / | . | / | / | 70 | 68
COc1cccc(C(=O)O)c1OS(=O)(=O)c1ccc(C)cc1 | / | / | . | / | / | . | /
N#CC1=C(N)NC(SCC(=O)Nc2ccc(Br)cc2)=C(C#N)C12CCCCC2 | 31 | . | . | 73 | . | 89 | 89
CN1CCN(CC(O)Cn2c3ccccc3c3ccccc32)CC1 (stereo unspecified) | . | . | . | / | . | . | /
CCCn1c(SCC(=O)NCc2ccc(OC)cc2)n[nH]c1=O | . | . | . | . | . | . | /
CCC(C)(C)C1CCc2[nH]nc(C(=O)NCc3ccccn3)c2C1 (stereo unspecified) | . | . | . | / | . | . | /
COc1cc(C)c(CN2CCN(CC(=O)Nc3ccccc3C(=O)NC3CC3)CC2)cc1OC | . | . | . | / | . | . | /
OCC#CCSc1nnc(-c2ccc(Br)cc2)o1 | . | . | . | . | . | . | /
CN(C)CCCNS(=O)(=O)c1ccc(N2CCN(Cc3ccc4c(c3)OCO4)CC2)c([N+](=O)[O-])c1 | . | . | . | / | . | 87 | 93
COc1cc(NC(=S)NCCC(c2ccccc2)c2ccccc2)cc(OC)c1 | . | . | . | . | . | 78 | 92
Cc1ccc(NCC(=O)c2ccccc2)cc1Cl | . | . | . | . | . | . | /
CCOc1ccccc1C(=O)N1CCN(c2cccc(Cl)c2)CC1 | . | . | . | / | . | . | /
CC(C)Nc1nc(NCCN2CCCC2)c2sc(-c3ccccc3)cc2n1 | / | / | . | / | / | . | /
Cc1oc(S(=O)(=O)N2CCCCC2)cc1NC(=O)Nc1ccccc1 | . | . | . | . | . | 51.2 | 54.0
CCCN(CC(=O)Nc1ccccc1C)C(=O)COC(=O)c1cnc(C)cn1 | . | / | . | / | / | . | /
SMILES | NR3A LBD binder | UPR XBP1 act | aDG glyco act | CHOP inhibitor | CHOP UPR activ | MPTP inh | MPTP counter | others
N#C/C(=N\Nc1ccc(F)cc1)C(=O)C1CC1 | . | . | . | . | . | . | /
CCc1ccc(OCC2NCCc3cc(OC)c(OC)cc32)cc1 (stereo unspecified) | . | . | . | / | . | . | /
N=c1oc2cc(O)ccc2cc1C(=O)Nc1ccc(Br)cc1 | . | . | . | / | . | 61 | 78
COc1ccc(-c2csc(NC(=S)NC(=O)/C=C/c3ccc(C(C)C)cc3)n2)cc1OC | . | . | . | / | . | . | /
O=S(=O)(Nc1cc(S(=O)(=O)N2CCCC2)ccc1O)c1ccc(Cl)s1 | . | . | . | / | . | . | /
O=C(N/N=C/c1ccc(N2CCOCC2)cc1)c1ccccc1OCCOc1ccccc1 | . | . | . | . | . | . | /
Cc1ccc(C(=O)Nc2nc(=O)n(C(=O)CC(C)C)s2)cc1 | . | . | . | . | . | 58 | 78
COc1cc(/C=N/NC(=O)C2c3ccccc3Oc3ccccc32)ccc1O | . | . | . | . | . | 83 | . | MPTP swell DR=16;MPTP cs DR=.
CN(c1ccccc1)S(=O)(=O)c1ccc(NC(=S)Nc2ccccc2)cc1 | . | . | . | . | . | 96 | 91
COc1ccc([N+](=O)[O-])cc1NC(=O)Nc1cccc(Cl)c1 | 28.7 | . | . | . | . | 107.1 | 67.1
CC1(C)CC(=O)C(=Cc2cn(CCC#N)nc2-c2ccc(Cl)cc2)C(=O)C1 | . | . | . | . | . | 77 | 59
CCOC(=O)c1cccc(C2=CC(=O)C[C@H](c3ccc(OC)c(OC)c3)C2)c1 | . | . | . | / | . | . | /
COc1ccc(CN2C(=O)CS/C2=N/N=C/c2cccs2)cc1 | . | . | . | . | . | 82 | 62
COc1ccc(-c2cn(Cc3ccc(C(=O)NCc4ccc(C)cc4)cc3)c(C(C)N)n2)cc1 (stereo unspecified) | . | . | . | / | . | 75 | . | MPTP swell DR=10;MPTP cs DR=.
Cn1c(-c2ccc(Br)o2)nc2ccccc21 | . | . | . | . | . | . | /
COc1ccccc1/C=C1\Oc2cc(OC(=O)N3CCOCC3)ccc2C1=O | . | . | . | . | . | . | /
O=C(Nc1nc(-c2ccc(Cl)cc2)cs1)NC1CCCCC1 | . | . | . | . | . | 92 | 88
c1ccc(C(Cc2nc(-c3ccncc3)no2)c2ccccc2)cc1 | . | . | . | / | . | 78 | 72
COc1ccc(C(=O)NC(=S)Nc2nc(-c3ccc(OC)c(Br)c3)cs2)cc1Br | . | . | . | / | . | . | /
Cc1cccc(C)c1N1CCN(C(c2cc3ccccc3o2)c2nnnn2C(C)(C)C)CC1 (stereo unspecified) | / | / | . | / | / | 87 | 57
CCN(CC)S(=O)(=O)c1ccc(NC(=O)c2ccc(OCC3CCCO3)cc2)cc1 (stereo unspecified) | . | . | . | / | . | . | /
COC(=O)c1cccc(NC(=S)Nc2ccccc2Cl)c1 | . | . | . | . | . | . | /
COC(=O)c1cc2ccsc2n1Cc1cccc(F)c1 | . | . | . | . | . | . | /
O=C(c1cc(COc2cccc(C(F)(F)F)c2)on1)N1CCC(Oc2cccnc2)CC1 | . | . | . | / | . | 60 | 83

Source: PubChem BioAssay (several laboratories)
